Compound activity (PubChem BioAssay)
CAL PDZ FP-1: blocks peptide binding to the human CAL PDZ domain; Q9HD26; AID 602252; inhibition, % at 24.9 µM; purified CAL PDZ, TMR-peptide fluorescence polarization, 1 h; 300,000 compounds, 0.92% hits;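 active = mean inhibition of at least 30% with at least half of replicates also reaching 30%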
ARNT-TACC3 inh: ARNT/TACC3 interaction disruption. Q9Y6A5. AID 623870. inhibition, % at 9.99 µM. AlphaScreen His-ARNT PAS-B/GST-TACC3 binding, luminescence; TACC3 fragment carries E629A point mutation. 390,000 compounds, 0.66% hits;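 active = mean inhibition of replicates at least 50% and at least half of replicates each reaching 50%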
CAL PDZ FP-2: blocks peptide binding to human CAL PDZ domain. 330,000 compounds, 0.02% hits. inhibition, % at 20 µM. purified CAL PDZ, TMR-peptide fluorescence polarization, 1 h;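 active = highest replicate inhibition of at least 40%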
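Control set: unlabelled peptide and DMSO controls / Material: purified CerCALP PDZ construct / Timing: 1 h incubation at room temperature before polarization reading / Doses: 20 µM, one dose / Detection: fluorescence polarization (mP)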
Numbers stand for hits; . = inactive; / = no result shown. A selection: hits, their analogues and other compounds. The true share with any hit is near 1.2%.

SMILES	CAL PDZ FP-1	ARNT-TACC3 inh	CAL PDZ FP-2
Oc1ccc2ccccc2c1C=NC12CN3CCN(CN(C3)C1)C2	.	67.2	.
CCO[C@H]1OC(C(=O)N2CCCCCCC2)=C[C@@H](C2CC2)[C@@H]1CCCO	/	.	/
O=C(NN=Cc1c(O)ccc2ccccc12)C1CC1	.	.	.
CC(C(=O)NC(C)(C)C)N(C(=O)CS(=O)CC(=O)Nc1ccc(F)cc1)c1ccccc1F (stereo not drawn)	33	.	.
COc1cccc(S(=O)(=O)Nc2ccc3c(c2)[C@@H]2C[C@@H](CC(=O)N4CCCCC4)O[C@H](CO)[C@@H]2O3)c1	/	.	/
O=C(NCC[C@H]1CC[C@@H](NC(=O)C2CCCCC2)[C@H](CO)O1)Nc1ccc(Cl)cc1	/	.	/
O=c1nccc(N/N=C/c2ccccc2O)[nH]1	.	.	.
COc1ccccc1NC(=O)N[C@@H]1CC[C@H](CCn2cc(-c3cccnc3)nn2)O[C@@H]1CO	/	.	/
CO[C@@H]1CN(C)C(=O)c2ccc(NC(=O)C3CC3)cc2OC[C@H](C)N(CCc2ccccc2)C[C@@H]1C	/	.	/
COc1ccc(CC(=O)Nc2nccs2)cc1OC	.	.	.
O=[N+]([O-])c1ccc(O)c(/C=N/NC2=NS(=O)(=O)c3ccccc32)c1	.	71	.
O=C1C(NS(=O)(=O)c2cccs2)=C(N2CCOCC2)C(=O)c2ccccc21	.	.	.
Cc1noc(C)c1NC(=O)N(C)C[C@H]1Oc2ccc(NC(=O)C3CC3)cc2CC(=O)N([C@@H](C)CO)C[C@@H]1C	/	.	/
CO[C@H]1CN(C)C(=O)c2ccc(NC(=O)c3ccc(F)cc3)cc2OC[C@H](C)N(C(C)=O)C[C@@H]1C	/	.	/
C[C@H]1CN([C@@H](C)CO)C(=O)c2cc(NS(=O)(=O)c3cn(C)cn3)ccc2O[C@@H]1CN(C)C(=O)Nc1ccccc1	/	.	/
COc1ccc(OC)c(NC(=O)c2ccc(OC3CSC3)cc2)c1	55	.	.
CO[C@H]1CN(C)C(=O)c2ccc(NC(=O)C3CCC3)cc2OC[C@H](C)N(Cc2nccs2)C[C@@H]1C	/	.	/
O=C(COC(=O)c1ccc2c(c1)S(=O)(=O)c1ccccc1C2=O)NC1CC1	/	.	.
O=C(C1CC(=O)N(c2ccc3c(c2)OCCO3)C1)N1CCN(c2ccccc2O)CC1 (stereo not drawn)	.	.	.
C=CCc1c(C)nc(C)nc1N/N=C/c1ccc([N+](=O)[O-])cc1	.	.	/
CO[C@@H]1CN(C)C(=O)c2ccc(NC(=O)c3ccc(F)cc3)cc2OC[C@@H](C)N(C(=O)CC2CC2)C[C@H]1C	/	.	/
O=C(NC[C@H]1[C@H](c2ccccc2)[C@@H](CO)N1C(=O)C1CC1)NC1CCCC1	/	.	/
COc1cc2c(cc1OC)C(c1ccc(C(F)(F)F)cc1)CC(=O)N2 (stereo not drawn)	.	.	.
O=C(Nc1cc(Br)ccc1O)c1cc(-c2ccccc2)on1	.	.	.
COc1ccc(CC(=O)OCC(=O)Nc2ccc(Cl)c(S(=O)(=O)N(C)C)c2)cc1	/	.	.
SMILES	CAL PDZ FP-1	ARNT-TACC3 inh	CAL PDZ FP-2
Cc1ccc(C)c(S(=O)(=O)N2CCCOC2CNC(=O)C(=O)NCCc2ccco2)c1 (stereo not drawn)	69	.	.
COCc1nnc(NC(=O)COc2ccc3c(c2)OCO3)s1	.	.	.
Cc1cc(C)nc(Nc2n[nH]c(-c3cccc4ccccc34)n2)n1	.	.	.
C[C@H]1CN([C@@H](C)CO)C(=O)Cc2cc(NC(=O)c3ccncc3)ccc2O[C@@H]1CN(C)C(=O)Nc1cccc2ccccc12	/	.	/
Cn1c2c(c(=O)n3ncnc13)CCCC2	48	.	.
CCOc1ccccc1N1C(=O)CN(Cc2ccc(OC)c(OC)c2)C1=S	48	.	/
COCC(C)n1c(C)cc(C(=O)Cn2nc(C(=O)O)c3ccccc3c2=O)c1C (stereo not drawn)	37	.	.
CCOC(=O)Cc1csc(NC(=O)/C=C/c2ccc(OC)cc2)n1	32.4	.	.
N#CCCN(C(=O)COC(=O)COc1ccccc1Cc1ccccc1)c1ccccc1	44	.	.
C[C@H](NC(=O)C[C@H]1C[C@@H]2c3cc(NC(=O)CN(C)C)ccc3O[C@@H]2[C@@H](CO)O1)c1ccccc1	/	.	/
CN(Cc1cnccn1)Cc1nc(Cc2ccccc2Cl)no1	.	.	.
Cc1ccnc2nc(C(=O)NCc3ccccc3)nn12	197	.	.
O=c1cc(CN2CCN(Cc3ccccc3)CC2)c2ccc(O)cc2o1	.	.	.
COCC(=O)N1C[C@@H](C)[C@H](OC)CN(C)C(=O)c2ccc(NC(=O)NC(C)C)cc2OC[C@@H]1C	/	.	/
COc1ccc(OC)c2sc(N3CCCCC3)nc12	.	.	.
COCC(=O)NC[C@@H]1[C@H](c2ccc(C3=CCCC3)cc2)[C@@H](CO)N1C(=O)C1CC1	/	.	/
CC(CO)NS(=O)(=O)c1ccc(Br)cc1F (stereo not drawn)	40.2	.	.
Cc1ccccc1C(=O)c1cccn1CC(=O)NCCCN1CCCCC1	.	.	.
Cc1c(NS(=O)(=O)c2cc(C(=O)NCc3cccnc3)ccc2Cl)c(=O)n(-c2ccccc2)n1C	82.2	.	.
N#CC(CCc1ccccc1[N+](=O)[O-])(CCc1ccccc1[N+](=O)[O-])C(N)=O	53	.	.
O=C(CCN1C(=O)/C(=C/c2cccs2)SC1=S)N1CCCCC1	85.4	.	.
Nc1[nH]c(N=NC(=O)c2ccccc2O)c2ccccc12	.	60.1	.
O=C(CSc1ccc(F)cc1)Nc1nnc(-c2ccco2)o1	.	49	.
O=C(C[C@H]1CC[C@H]2[C@@H](COC[C@H](O)CN2C(=O)Nc2ccccc2)O1)NCc1ccncn1	/	.	/
COc1cc(NCCCC(C)N)c2ncccc2c1 (stereo not drawn)	.	67	/
SMILES	CAL PDZ FP-1	ARNT-TACC3 inh	CAL PDZ FP-2
Cc1cc(N2CCN(c3ccccc3)CC2)nc2ccccc12	62	.	/
Cc1ccccc1S(=O)(=O)N[C@@H]1CC[C@H](CCn2cc(Cc3ccccc3)nn2)O[C@H]1CO	/	.	/
CCn1nc(C(=O)NNS(=O)(=O)c2ccc(C)cc2)c2ccccc2c1=O	.	68	.
CC(C)Cc1cc(CNC(=O)C2CCC(=O)N(CCc3cccc(F)c3)C2)on1 (stereo not drawn)	.	.	.
C[C@H](O)C#Cc1cnc2c(c1)C(=O)N([C@@H](C)CO)C[C@@H](C)[C@@H](CN(C)Cc1ccccn1)O2	/	.	/
CC(=O)N1[C@@H]2c3ccc(C4=CCCC4)c(=O)n3C[C@H]1[C@H](CO)[C@H]2C(=O)N[C@H](C)c1ccccc1	/	.	/
CCNC(=O)Nc1ccc2c(c1)C(=O)N(C)[C@H]1CC[C@H](CC(=O)Nc3cccc(F)c3)O[C@@H]1CO2	/	.	/
O=C1NC(=S)NC1=Cc1ccco1	/	60	.
COc1ccccc1-c1ccc([C@@H]2[C@H](CO)N3CCCCN(S(=O)(=O)c4cn(C)cn4)C[C@@H]23)cc1	/	.	/
C[C@H]1CN([C@@H](C)CO)C(=O)c2cccc(NC(=O)Nc3ccccc3)c2O[C@H]1CN(C)Cc1ccc(Cl)c(Cl)c1	/	.	/
Cc1noc(C)c1NC(=O)Nc1ccc2c(c1)C(=O)N([C@@H](C)CO)C[C@@H](C)[C@H](CN(C)C(=O)Nc1ccc(C(F)(F)F)cc1)O2	/	.	/
Cc1ccc(S(=O)(=O)Nc2ccc3c(c2)C(=O)N([C@H](C)CO)C[C@@H](C)[C@@H](CN(C)Cc2ccc(C(=O)Nc4ccccc4N)cc2)O3)cc1	/	.	/
